The values that follow come from PMC10938640 (Chemistry & biodiversity, 2023).

Entries after “also recorded” stand apart in the source; their conditions may differ. Some results are limits rather than exact numbers.

Series [1] concerns MDA-MB-231 triple-negative breast cancer cell line. Briefly: Differential Nuclear Staining. Type of series: cell-based, human.
Series [2] in a line: Differential Nuclear Staining. Type of series: cell-based, human. To be noted: human, MCF-10A mammary epithelial cells.
The subject of series [3] is CEM acute lymphoblastic leukemia cell line. Briefly: Differential Nuclear Staining. Type of series: cell-based, human. The gist of the method:
(§1)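 Cells grown in RPMI-1640 with 10% heat-inactivated FBS and penicillin/streptomycin at 37 °C, 5% CO2, then seeded at 10,000/well and left overnight. Test compound given at […] for 48 h, with untreated, 1% v/v DMSO and 1 mM H2O2 controls, at least three technical replicates. Hoechst plus PI (1 μg/mL final) added for the last 2 h. Wells imaged at 4X, live/dead percentages scored, and CC50 derived by linear interpolation.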

The test system of series [4] is Jurkat acute T cell leukemia cell line. Briefly: Differential Nuclear Staining. It is filed as cell-based, human. To be noted: 48 h exposure, DNS assay. The method, boiled down: as §1
The subject of series [5] is Jurkat cells. Briefly: Reactive oxygen species. It is filed as cell-based, human. To be noted: 18 h, CC50 (4.36 μM) and 2x CC50 (8.72 μM) of 6h, H2O2 positive control, vs DMSO.
Series [6] relates to MCF-10A mammary epithelial cell line. Briefly: Differential Nuclear Staining. To be noted: MCF-10A, 72 h exposure, DNS assay. Type of series: cell-based, human.
For series [7], the system named is Jurkat cells. Briefly: Mitochondrial depolarization assay, MitoProbe JC-1. Type of series: cell-based, human. To be noted: 5 h; for Cells with depolarized mitochondria: solvent 20.9%.
Series [8] has as its system Jurkat cells. Briefly: Annexin V-FITC/PI apoptosis assay. Type of series: cell-based, human. To be noted: 24 h, CC50 (4.36 μM) and 2x CC50 (8.72 μM), vs vehicle control.
Series [9] deals with Jurkat cells. Description: Cell cycle distribution analysis, NIM-DAPI. It is filed as cell-based, human. The conditions noted are these: 72 h.
A short description of series [10]: Solubility in the cytotoxicity experiment. Type of series: physicochemical. To be noted: could not be examined at concentrations higher than 1 μM; crystals formed.
Where [11] appears, read: MDA-MB-231, 72 h exposure, DNS assay.
Where [12] appears, read: 6h at CC25 (2.18 μM) and CC50 (4.36 μM), vs DMSO.

Regarding `Cc1ccc2c(c1)C(=Cc1cn(-c3ccccc3)nc1-c1ccc(Cl)cc1)C(=O)N2` [Compound 6j, 3-((3-(4-chlorophenyl)-1-phenyl-1H-pyrazol-4-yl)methylene)-5-methylindolin-2-one], the CC50 (commonly the concentration that lowers cell viability or growth by half) was above 20 µM in series [1] (Homo sapiens, MDA-MB-231, 72 h) and 7.66 ± 0.19 µM in [3] (Homo sapiens, 48 h). This compound registered a CC50 at 72 h in series [2] of 8.59 ± 0.31 µM.
As to `Cc1ccc(-c2nn(-c3ccccc3)cc2C=C2C(=O)Nc3ccc(C)cc32)cc1` [Compound 6h, 5-methyl-3-((3-(1-phenyl)-3-(p-tolyl)-1H-pyrazol-4-yl)methylene)indolin-2-one], the CC50 was above 20 µM in series [1] (setting [11]); 4.36 ± 0.2 µM in [4]; 14.8 ± 1.48 µM in series [6]; 7.14 ± 0.92 µM in series [3] (CEM, 48 h exposure, DNS assay). For the same compound, the ROS overproduction/accumulation result in series [5] is “does not activate ROS overproduction and/or accumulation; also recorded: does not cause ROS accumulation”. In series [7] (CC50 and 2x CC50), the “Mitochondrial depolarization (result in words)” value is recorded as “does not cause mitochondrial depolarization; also recorded: No significant increase in cells with depolarized mitochondria”. Further, the “Cells with depolarized mitochondria” value is listed as 18.7% in series [7] (at 2x CC50, untreated 13.2%) and 18.3% in series [7] (at CC50, untreated 13.2%). For the same compound, the “Phosphatidylserine (PS) externalization / apoptosis” value in series [8] is “induces a significant amount of PS externalization in a dose-response trend; also recorded: induced significant PS externalization”. Further, in [9] (setting [12]), the “DNA fragmentation (sub G0/G1)” value is reported as “moderate but significant increase in DNA fragmentation (sub G0/G1); also recorded: significant increase in DNA fragmentation (sub G0/G1; A)”. For the same compound, the G0/G1 phase subpopulation entry in series [9] (setting [12]) is “significant cell cycle arrest was seen in the G0/G1 subpopulation; also recorded: cell cycle arrest in the G0/G1 diploid phase”. The “G2/M (tetraploid) phase subpopulation” value in series [9] (setting [12]) is given as “small but also significant reduction in the G2/M (tetraploid) phase; also recorded: significant decrease in G2/M”.
For `Cc1ccc2c(c1)C(=Cc1cn(-c3ccccc3)nc1-c1ccccc1)C(=O)N2` [Compound 6g, 3-((1,3-diphenyl-1H-pyrazol-4-yl)methylene)-5-methylindolin-2-one], the CC50 in series [1] (Homo sapiens, MDA-MB-231, 72 h) is above 20 µM; in [4] (Homo sapiens, 48 h), above 20 µM; in series [3] (Homo sapiens, 48 h), above 20 µM. The compound further displayed a CC50 at 72 h in [2] of 13 ± 0.49 µM.
Consider `COc1ccc(-c2nn(-c3ccccc3)cc2C=C2C(=O)Nc3ccccc32)cc1` [Compound 6d, 3-((3-(4-Methoxyphenyl)-1-phenyl-1H-pyrazol-4-yl)methylene)indolin-2-one], for which the CC50 was above 1 µM in [1] (Homo sapiens, MDA-MB-231, 72 h); above 1 µM in series [4] (Homo sapiens, 48 h); above 1 µM in [3] (Homo sapiens, 48 h). For the same compound, the “Solubility (result in words)” value in [10] is “poor solubility”. This compound gave a CC50 at 72 h in series [2] above 1 µM.
Turning to `O=C1Nc2ccccc2C1=Cc1cn(-c2ccccc2)nc1-c1ccc(Cl)cc1` [Compound 6e, 3-((3-(4-Chlorophenyl)-1-phenyl-1H-pyrazol-4-yl)methylene)indolin-2-one], the CC50 is above 20 µM in [1] (Homo sapiens, MDA-MB-231, 72 h); above 20 µM in series [4] (Homo sapiens, 48 h); above 20 µM in [3] (Homo sapiens, 48 h). The same compound came in with a CC50 at 72 h in [2] above 20 µM.
As to `OO` [Compound H2O2, H2O2, reference compound], in series [5], the ROS overproduction/accumulation entry is “displayed the highest amount of accumulated ROS”. Moreover, the “DNA fragmentation (sub G0/G1)” value in [9] (setting [12]) is listed as “moderate but significant increase in DNA fragmentation (sub G0/G1)”.
Take `O=C1Nc2ccccc2C1=Cc1cn(-c2ccccc2)nc1-c1cc2ccccc2oc1=O` [Compound 6f, 3-((3-(2-Oxo-2H-chromen-3-yl)-1-phenyl-1H-pyrazol-4-yl)methylene)indolin-2-one]: the CC50 in [1] (Homo sapiens, MDA-MB-231, 72 h) was above 20 µM; in [4] (Homo sapiens, 48 h) it was above 20 µM; in series [3] (Homo sapiens, 48 h) it was above 20 µM. In addition, the CC50 at 72 h in series [2] was above 20 µM.
In the case of `Cc1ccc2c(c1)C(=Cc1cn(-c3ccccc3)nc1-c1cc3ccccc3oc1=O)C(=O)N2` [Compound 6k, 5-methyl-3-((3-(2-oxo-2H-chromen-3-yl)-1-phenyl-1H-pyrazol-4-yl)methylene)indolin-2-one], the CC50 is above 20 µM in [1] (Homo sapiens, MDA-MB-231, 72 h); above 20 µM in series [4] (Homo sapiens, 48 h); above 20 µM in [3] (Homo sapiens, 48 h). This compound also registered a CC50 at 72 h in series [2] above 20 µM.
For the compound `Cc1ccc(-c2nn(-c3ccccc3)cc2C=C2C(=O)Nc3ccccc32)cc1` [Compound 6b, 3-((1-Phenyl-3-(p-tolyl)-1H-pyrazol-4-yl)methylene)indolin-2-one], the CC50 in series [1] (Homo sapiens, MDA-MB-231, 72 h) was above 1 µM; in series [4] (Homo sapiens, 48 h), above 1 µM; in [3] (Homo sapiens, 48 h), above 1 µM. Also, the “Solubility (result in words)” value in series [10] was “poor solubility”. In addition, the CC50 at 72 h in series [2] was above 1 µM.
On to `O=C1Nc2ccccc2C1=Cc1cn(-c2ccccc2)nc1-c1ccccc1` [Compound 6a], for which the CC50 in series [1] (setting [11]) was above 1 µM; in series [4] it was above 1 µM; in [6], above 1 µM; in series [3] (CEM, 48 h exposure, DNS assay) it was above 1 µM. Moreover, the “Solubility (result in words)” value in series [10] is “poor solubility”.
For the compound `COc1ccc(-c2nn(-c3ccccc3)cc2C=C2C(=O)Nc3ccc(C)cc32)cc1` [Compound 6i, 3-((3-(4-methoxyphenyl)-1-phenyl-1H-pyrazol-4-yl)methylene)-5-methylindolin-2-one], the CC50 in [1] (Homo sapiens, MDA-MB-231, 72 h) is above 20 µM; in series [4] (Homo sapiens, 48 h), above 20 µM; in series [3] (Homo sapiens, 48 h) it was above 20 µM. The CC50 at 72 h in [2] was 9.37 ± 0.42 µM.
Regarding `COc1cc([C@@H]2c3cc4c(cc3[C@@H](O[C@@H]3O[C@@H]5CO[C@@H](C)O[C@H]5[C@H](O)[C@H]3O)[C@H]3COC(=O)[C@H]23)OCO4)cc(OC)c1O` [etoposide, reference compound], the “DNA fragmentation (sub G0/G1)” value in series [9] (setting [12]) is reported as “moderate but significant increase in DNA fragmentation (sub G0/G1)”. Also, in series [9] (control), the “S hyperdiploid phase subpopulation” value was “significant arrest in the S hyperdiploid phase”.
On to `O=C1Nc2ccccc2C1=Cc1cn(-c2ccccc2)nc1-c1ccc([N+](=O)[O-])cc1` [Compound 6c, 3-((3-(4-Nitrophenyl)-1-phenyl-1H-pyrazol-4-yl)methylene)indolin-2-one], for which the CC50 is above 20 µM in [1] (Homo sapiens, MDA-MB-231, 72 h); above 20 µM in series [4] (Homo sapiens, 48 h); above 20 µM in series [3] (Homo sapiens, 48 h). In series [2], this compound registered a CC50 at 72 h above 20 µM.
